Diaph act CS: compounds boosting diaphorase resazurin reduction – biochemical, uHTS, resorufin fluorescence, counter-screen for diaphorase-coupled primary assays, primary screen; Diaphorase/resazurin coupled assay, 16 min; stronger effect = higher value; 1 = vehicle wells, 0 = NADH-free wells; actives 0.005% (n = 190,000); activation factor at 20 µM;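 active means diaphorase activity raised at least twofold by the compound at 20 µM; inactive means activation factor below 2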
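Material: bacterial diaphorase enzyme (C. kluyveri); amount: enzyme 0.07 U/mL final; reagent: NADH substrate 0.114 mM plus resazurin dye 0.1 mM, final; doses: single compound dose of 20 µM, 1% DMSO final; timing: 16 min enzyme reaction, ambient temperature; measured by: fluorescence of resorufin, 544 nm excitation, 590 nm emission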
WT yeast gro inh: growth inhibition of WT strain, primary screen, mitochondrial fusion inhibitor project, WT and mutant strains, chemical genetic. mitochondrial fusion phenotypic screen. inhibition, % at 10 µM. actives 2.1% (n = 190,000); in the data active means inhibition above about 58%; tested in S. cerevisiae
L major viab: Leishmania major promastigote growth inhibition, primary screen. inhibition, % at 10 µM. AID 1063, 2008. Leishmania major promastigotes, resazurin fluorescence viability. actives 9% (n = 200,000);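 further: promastigotes grown with compound for 44 hours at 28 °C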
Diaph inh CS: diaphorase inhibitors and chemical oxidizers, primary screen, counter-screen for diaphorase-coupled primary assays, biochemical, uHTS, resorufin fluorescence. actives 0.69% (n = 190,000). inhibition, % at 20 µM. diaphorase resazurin-to-resorufin fluorescence, NADH, 16 min; bacterial (C. kluyveri) enzyme, not human. AID 1217, 2008;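 active means primary screen inhibition at 20 µM above a set limit, cut at about 50% in these data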
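Detection: fluorescence of resorufin formed from resazurin, Ex 544/Em 590 nm; test system: Clostridium kluyveri diaphorase enzyme; amount: 0.14 U/mL diaphorase, enzyme working solution; times: 16-min room-temperature incubation before reading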
G6PDH CS: L. mesenteroides G6PDH inhibitors, counter-screen for G6PDH-coupled screening assays, biochemical, Leuconostoc mesenteroides enzyme; actives 0.12% (n = 200,000); inhibition, % at 5 µM; glucose-6-phosphate dehydrogenase [Leuconostoc mesenteroides]; Purified L. mesenteroides G6PDH, diaphorase/resazurin coupled fluorescence, 45 min
Large screens that a line does not name were inactive. Only some compounds are listed: those with a hit (about 11% of all), similar ones and a draw of the others. Unless noted, no stated cut-off is given here; in the data, active means inhibition above about 50%; inactive means the rest.

C=CCNC(=O)/C(C#N)=C\c1cc(Cl)c(OCC)c(OC)c1	L major viab 85
COC(=O)CN1C(=S)N(c2ccc(OC)cc2)C(=O)/C1=C/c1ccc(N2CCOCC2)cc1	none
C=CCN(CC=C)c1cnn(-c2nc3ccccc3[nH]2)c(=O)c1Cl	L major viab 65.2
CC(C)n1nc(C(=O)Nc2nc3ccccc3[nH]2)c2ccccc2c1=O	none
CCn1c(SCC(=O)N2CCOCC2)nc2sc3c(c2c1=O)CCCC3	none
COc1ccc(CN(C(=O)c2oc3ccccc3c2C)C2CCS(=O)(=O)C2)cc1 (configuration not stated)	L major viab 54
Cc1ccc(C(=O)OCn2ncc(Cl)c(Cl)c2=O)cc1	L major viab 100.6
Cc1ccc(NC(=O)N2CCC(=O)N2)cc1	none
N#Cc1cc2c(nc1Cl)CCCC2	L major viab 73
COc1ccc(OC)c(NC(=O)c2cccnc2Sc2ccccc2)c1	none
Cc1ccc(SCc2[nH]nc3c2C(C(C)C)C(C#N)=C(N)O3)cc1 (configuration not stated)	none
COc1ccc(CN2C(=O)/C(=C/c3ccc(-c4ccc(Cl)c(C(=O)O)c4)o3)SC2=S)cc1	none
O=C(O)c1cc2c(s1)-c1ccccc1OC2	none
CSc1ccc(CN2CCC(C(=O)NCc3ccc(C)cc3)CC2)cc1	L major viab 92
CCCCC(=O)N/N=C(/C)C1=C(C)C(C)(C)OC1=O	none
N#CC1=C(N)C(C#N)(C#N)C(c2ccc[nH]2)C2CCCC=C12 (configuration not stated)	none
CC(=O)Nc1cc(C(=O)N2CCc3ccccc3C2)ccc1Sc1ccc(F)cc1	none
CCOc1c(Cl)cc(CNCC(C)C)cc1OC	L major viab 80.3
Cc1ccc2cc(CCNC(=O)c3ccc(S(=O)(=O)N4CCCCC4)cc3)c(=O)[nH]c2c1	Diaph inh CS 72.1
CCN(CC)S(=O)(=O)c1ccc(Cl)c(NC(=O)COc2ccc3c(C)cc(=O)oc3c2)c1	none
CCN1C(=O)C(F)(CC)C(=O)c2ccccc21 (configuration not stated)	none
O=C(Nc1ccc([N+](=O)[O-])cc1)Nc1nc(-c2ccc(Cl)s2)cs1	WT yeast gro inh 86.6, L major viab 81.5
O=C(C1=C[C@@H](c2ccccc2)C[C@@H](OCCCCO)O1)N1CCN(Cc2ccc3c(c2)OCO3)CC1	none
COc1ccc(N2CCN(C(CNC(=O)c3cccc(Cl)c3)c3cccnc3)CC2)cc1 (configuration not stated)	L major viab 96 (no result: WT yeast gro inh)
COc1cc(CNC(C)(C)C)cc(Br)c1OCc1cccs1	L major viab 86
S=C(NC1CC1)NC1CCCc2ccccc21 (configuration not stated)	none
Cc1ccc(CN(C(=O)c2cc3ccccc3oc2=O)C2CCS(=O)(=O)C2)cc1 (configuration not stated)	none
Cc1ccc(C(=O)Nc2cc(Cl)ccc2N2CCCCC2)s1	WT yeast gro inh 68.2
O=C(Nc1ccc(N2CCCC2)c(Cl)c1)c1ccc([N+](=O)[O-])o1	WT yeast gro inh 86, L major viab 101
Cc1c(-c2cccs2)[n+](=O)c2c(n1[O-])CCCCC2	WT yeast gro inh 58.0
COCc1cc(CN2CCCC(C(=O)c3cccc(C(F)(F)F)c3)C2)ccc1OC (configuration not stated)	L major viab 92
O=C(/C=C/c1ccccc1)OCc1cnc(Cl)s1	none
CCN(CC)C(=O)C1CCN(Cc2ccc(Br)cc2)CC1	L major viab 92
O=C1NC(c2ccccc2OC(F)F)Oc2ccccc21 (configuration not stated)	none
Cn1c(=O)c2c(nc(SCCN3CCCCC3)n2Cc2ccccc2)n(C)c1=O	L major viab 89.7
O=C(O)C1CC(=O)N(c2ccc(OCc3ccccc3)cc2)C1 (configuration not stated)	none
COc1ccc(N2CCN(C(=O)CN(c3ccccc3)S(=O)(=O)c3ccc(OC)cc3)CC2)cc1	none
N#CC1=C(N)Nc2ncnn2C1c1ccccc1 (configuration not stated)	L major viab 57.1
Cc1ccc(C(=O)Nc2cccc(C(=O)NCc3ccccc3)c2)cc1	L major viab 52
O=C(CCN1CCN(c2ccccc2)CC1)N/N=C/c1ccc([N+](=O)[O-])o1	L major viab 98
Cc1cc(C)c(S(=O)(=O)Nc2ccc3c(c2)CCC3)c(C)c1	WT yeast gro inh 77, L major viab 91
O=C(N/N=C/c1ccncc1)C12CC3CC(CC(C3)C1)C2	none
NS(=O)(=O)c1ccc(N=Nc2c(-c3ccccc3)[nH]n(-c3nc(-c4ccccc4)cs3)c2=O)cc1	L major viab 73.3
CC(C)N(Cc1ccccc1)CC(O)COc1ccc(S(=O)(=O)N2CCOCC2)cc1Cl (configuration not stated)	L major viab 100
CC(=O)Nc1ccc(S(=O)(=O)N(C)Cc2ccccc2)cc1	none
Cc1nc2ccc(S(=O)(=O)Nc3cccc(-c4nc5cccnc5s4)c3)cc2s1	WT yeast gro inh 72
N#CC1=C(N)Oc2cc(N)ccc2C1c1cccnc1 (configuration not stated)	none
CCN1CCN(Cc2nc3c(c(=O)n(C)c(=O)n3C)n2Cc2cccc3ccccc23)CC1	L major viab 92.0
COc1ccc(N2CCC(CNC(=O)Nc3ccc(C)c(C)c3)C2)cc1 (configuration not stated)	none
CCCN1C(=O)/C(=C\c2nc3ccccc3c(=O)[nH]2)c2ccccc21	L major viab 100
CN1CCN(C(=O)c2cc3c(C(F)(F)F)nn(C)c3s2)CC1	none
Cc1noc(C)c1S(=O)(=O)N1CCN(C(c2ccccc2)c2ccc(Cl)cc2)CC1 (configuration not stated)	L major viab 71
CCOc1cc(C(=O)N(C)Cc2cc3ccccc3[nH]c2=O)cc(OCC)c1OCC	WT yeast gro inh 78
Cc1ccc2[nH]c(=O)c(CN(Cc3ccc4c(c3)OCO4)Cc3nnnn3Cc3ccco3)cc2c1	L major viab 100.0
CS(=O)(=O)N(CC(=O)NCc1ccco1)c1ccc(Cl)c(C(F)(F)F)c1	L major viab 76
CC(C)NCC(O)c1ccc(NS(C)(=O)=O)cc1 (configuration not stated)	none (no result: L major viab)
COc1ccc(N/C(C)=C/C(=S)Nc2ccccc2)cc1	none
COc1ccc(CC(NC(C)=O)C(=O)NC2CCN(c3ncccc3[N+](=O)[O-])CC2)cc1 (configuration not stated)	none
COc1ccccc1/C=N/NC(=O)C(=O)Nc1ccccc1OC(F)(F)C(F)F	none
COc1cccc(CN2CCN(C3CCN(c4ccccc4F)CC3)CC2CCO)c1 (configuration not stated)	L major viab 95
O=[N+]([O-])c1cc(S(=O)(=O)C(F)(F)F)ccc1Sc1nc2ccccc2[nH]1	L major viab 100
